High-throughput results (PubChem)
Shown are actives, neighbours in structure and some others; about 3.7% of the full set was active somewhere.
KCNK9 inh – inhibitors of human KCNK9 two-pore domain potassium channel | Q9NPC2 | HEK293 KCNK9, FluxOR thallium flux fluorescence; active compounds read low | B-score at 10 µM | 310,000 compounds, 1.2% hits | AID 488922;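 active = ratio B-score over 3 SD below the library mean, with starting fluorescence within 5 SD of its mean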;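 also: negative B-score means less thallium flux so channel inhibition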
KCNQ1 act – potentiators or activators of human KCNQ1 potassium channel; P51787; CHO-K1 KCNQ1, thallium flux FluxOR fluorescence; active compounds read high; B-score at 10 µM; 310,000 compounds, 0.35% hits; AID 2648;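 active = fluorescence ratio B-score, a plate-corrected score, at least three library SD, with initial intensity B-score within 5 SD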
Target sequence (P51787 whole entry, looked up): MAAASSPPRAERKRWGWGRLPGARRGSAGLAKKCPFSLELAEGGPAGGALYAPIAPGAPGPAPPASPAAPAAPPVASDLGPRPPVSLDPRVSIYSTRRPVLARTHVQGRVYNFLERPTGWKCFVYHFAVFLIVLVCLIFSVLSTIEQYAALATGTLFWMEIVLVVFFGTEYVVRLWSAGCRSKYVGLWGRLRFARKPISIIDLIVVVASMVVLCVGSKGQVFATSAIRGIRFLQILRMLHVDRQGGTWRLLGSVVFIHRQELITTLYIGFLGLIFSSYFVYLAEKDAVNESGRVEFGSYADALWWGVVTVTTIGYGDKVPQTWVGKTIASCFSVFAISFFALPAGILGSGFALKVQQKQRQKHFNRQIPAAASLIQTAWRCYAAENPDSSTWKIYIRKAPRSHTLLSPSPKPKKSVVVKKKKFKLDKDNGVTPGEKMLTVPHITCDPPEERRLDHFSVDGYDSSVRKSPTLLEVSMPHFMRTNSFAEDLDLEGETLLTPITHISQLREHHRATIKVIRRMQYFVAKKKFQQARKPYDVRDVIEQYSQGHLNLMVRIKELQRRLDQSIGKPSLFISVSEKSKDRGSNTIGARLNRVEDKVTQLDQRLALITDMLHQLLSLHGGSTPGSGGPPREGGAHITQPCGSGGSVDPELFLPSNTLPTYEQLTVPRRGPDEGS
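Doses: Single concentration per compound, DMSO matched to controls | Test system: KCNQ1-transfected CHO-K1 cells | Timing: 90 min dye loading and 20 min compound exposure, both at room temperature | Measured by: Kinetic FluxOR thallium fluorescence, 10-s 1-Hz baseline, 110-s post-stimulus read | Medium: Assay buffer with matched DMSO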
KCNQ1 inh – blocks the human KCNQ1 potassium channel | P51787 | CHO-K1 KCNQ1, FluxOR thallium flux fluorescence; active compounds read high | B-score at 10 µM | 310,000 compounds, 1.3% hits | AID 2642;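 active = compounds whose thallium flux B-score, printed positive for inhibition, exceeds three library SD while starting fluorescence stays within three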;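 also: channel opened by potassium depolarization with thallium stimulus after 20 min compound exposure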
hERG protect – shields human hERG channel from block by proarrhythmic agents | Q12809 | CHO-hERG, FluxOR thallium flux, dofetilide IC70 present | activation (rescue from dofetilide block), less the hit threshold, % at 10 µM | 310,000 compounds, 0.51% hits;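 active = activation above the mean of controls blocked by dofetilide plus 5 SD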;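 also: thallium influx through hERG after potassium depolarization seen as dye fluorescence rise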
Kir21 block – Kir2.1 (mouse) channel inhibition. P35561. HEK293-Kir2.1, FluxOR thallium flux fluorescence; active compounds read low. B-score at 10 µM. 310,000 compounds, 0.85% hits. AID 1672;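 active = fluorescence ratio B-score at or below minus 3 SD of library scores, with starting-brightness B-score within 2 SD, cut at about -4.2 in these data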;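 also: channel flux triggered by added potassium and thallium sulfate stimulus; B-score of peak minus minimum fluorescence over baseline after thallium stimulus; more negative B-score means stronger Kir2.1 block with less thallium influx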
KCNK3 block – human KCNK3 channel inhibition, primary screen. AID 602410. B-score at 10 µM. 340,000 compounds, 0.84% hits. CHO-KCNK3 thallium flux, FluxOR fluorescence; active compounds read low;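 active = B-score under library mean minus 4 SD, starting fluorescence ratio at most library mean plus 5 SD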;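 also: more negative B-score means stronger inhibition of thallium flux through KCNK3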
KCNK3 inh conf – human KCNK3 channel inhibition, confirmation assay | 2,400 compounds, 99% hits | AID 651638 | ratio percent of control, % at 10 µM | CHO-KCNK3 thallium flux, FluxOR fluorescence; 0% buffer, 100% carvedilol maximal block | shares compounds with KCNK3 block;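 active = ratio percent of control, averaged over triplicates, above buffer control mean plus 5 SD, cut at about 64% in these data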;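 also: ratio is the fluorescence rise from min to max over baseline after thallium stimulus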
KCNK3 noninduced – KCNK3 inhibitor counter-screen hit in non-induced cells. shares compounds with KCNK3 block. non-induced KCNK3 parental cells, FluxOR thallium flux; active compounds read low. thallium flux ratio (lower = more inhibition) at 10 µM. 2,400 compounds, 40% hits;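 active = thallium flux ratio, averaged over three wells, more than 5 SD below the buffer control mean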;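 also: host cells are CHO cells without KCNK3 induction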
A number is an active result; – = inactive; · = no result shown.

SMILES	KCNK9 inh	KCNQ1 act	KCNQ1 inh	hERG protect	Kir21 block	KCNK3 block	KCNK3 inh conf	KCNK3 noninduced
COn1c(=O)c(-c2cccs2)[n+]([O-])c2ccccc21	–	–	–	–	–	-10	87	0.11
Cc1cc(N/N=C/c2ccc(F)cc2)nc(NCc2ccccc2)n1	–	–	–	–	–	–	·	·
CCOC(=O)c1sc(NC(=O)C(CC)OC(=O)C(CC(C)C)NC(=O)c2ccccc2)nc1C (stereo not drawn)	–	–	–	–	–	-10.6	108.0	–
C#CCOc1ccc(C2C(C#N)=C(N)Oc3cc(O)ccc32)cc1 (stereo not drawn)	–	–	–	–	–	-9.47	94.7	–
COc1cc(C(=O)Nc2ccc3c(c2)ncn3C(C)(C)C)cc(OC)c1OC	–	–	–	–	–	-9.3	75	–
CC(Oc1ccc(C(C)(C)C)cc1)C(=O)NC1CC(C)(C)NC(C)(C)C1 (stereo not drawn)	–	–	–	–	–	–	·	·
COc1ccc(CNCC(O)(c2ccc(Cl)cc2)c2ccc(Cl)cc2)cc1	–	–	–	–	–	-9.3	131	–
Oc1cc2c(cc1CN1CCN(c3cccc(C(F)(F)F)c3)CC1)CCC2	–	–	–	–	–	-9.4	100	0.15
CC1CCN(C(=O)c2ccc(-c3ccccc3Cl)o2)CC1	–	–	–	–	–	-9.2	123	0.14
C=CCc1ccc(OCCOCCN(C)C)c(OC)c1	–	–	–	–	–	–	·	·
CSc1ccc(CNC(=O)CCn2ccc3cc(S(=O)(=O)N4CCCC4)ccc32)cc1	–	–	–	–	–	-9.9	119	0.16
COc1ccc(CN2CCN(CCc3ccccc3)C(CCO)C2)c(Cl)c1OC (stereo not drawn)	–	–	–	–	–	-9.9	85	–
C=CCn1c(SCC(=O)N2CC(=O)Nc3ccccc32)nc2scc(-c3cccs3)c2c1=O	-7.4	–	–	–	–	-13	110	–
COc1ccccc1C(=O)NCCC(=O)N1CCCC(C(F)(F)F)C1 (stereo not drawn)	–	–	–	–	–	-9.5	77	–
CCN(CC)C(=O)C1CCCN(c2ccc([N+](=O)[O-])cc2/C=N/NC(=O)c2cccc(O)c2)C1 (stereo not drawn)	–	–	–	–	–	-14	91	–
Cc1cccc(Nc2ccncc2S(N)(=O)=O)c1	–	–	–	–	–	–	·	·
Cn1c(=O)c2c(ncn2CC(=O)Nc2nnc(Cc3ccccc3)s2)n(C)c1=O	–	–	–	–	–	–	·	·
Cc1ccc(C2Nc3ccc4ccccc4c3C3=C2C(=O)CC(C)(C)C3)o1 (stereo not drawn)	–	–	–	–	–	-8.97	104.7	–
CCCCCC(=O)Cc1cc(O)cc2c1C(=O)Oc1cc(O)c(C(=O)O)c(CCCCC)c1O2	–	–	–	–	–	·	·	·
Cc1nn(C(C)(C)C)c(OC(=O)C2CCCC2)c1S(=O)(=O)c1ccccc1	–	–	–	–	–	-9.9	90	–
CCc1cc(=O)[nH]c(SCc2cccnc2)n1	–	–	–	–	–	–	·	·
CC(C)(CNC(=O)c1ccc([N+](=O)[O-])c(Cl)c1)CNC(=O)c1ccc([N+](=O)[O-])c(Cl)c1	-7.9	–	–	–	–	-9.8	131	0.15
Cn1cc(CN2CCN(CC(C)(C)C)C(CCO)C2)c2ccccc21 (stereo not drawn)	–	–	–	–	–	–	·	·
CC1=C(C(=O)N2CCCC(CCC(=O)NCc3ccccc3F)C2)OCCO1 (stereo not drawn)	–	–	–	–	–	–	·	·
Cc1ccc(NC(=O)CN2C(=O)NC(C)(c3ccccc3)C2=O)c(C)c1 (stereo not drawn)	–	–	–	–	–	-10.6	85.3	–
SMILES	KCNK9 inh	KCNQ1 act	KCNQ1 inh	hERG protect	Kir21 block	KCNK3 block	KCNK3 inh conf	KCNK3 noninduced
Cc1cc(C)c2nc(N(CCCN(C)C)C(=O)C3=COCCO3)sc2c1	–	–	–	–	–	–	·	·
COC(=O)c1cc(NC(=O)c2cccc(C(F)(F)F)c2)c(=O)oc1C	–	–	–	–	–	–	·	·
CCOC(=O)CSc1nc(-c2ccccc2)nc2ccccc12	–	–	–	–	–	–	·	·
CC(=O)Nc1ccc(S(=O)(=O)Nc2nc3ccccc3s2)cc1	–	–	–	–	–	–	·	·
CCOc1ccc(/C=N/NC(=O)Cc2csc(Nc3cccc(C(F)(F)F)c3)n2)cc1	–	–	–	–	–	-11	106	–
COc1ccccc1/C=N/NC(=O)c1cccc(NC(=O)c2ccccc2Cl)c1	-7.1	–	–	–	–	-9.5	100	–
OCC(O)C1OC(Nc2ccc(Cl)cc2)C(O)C1O (stereo not drawn)	–	–	–	–	–	–	·	·
CC(C)CCNCC(O)CON=C1c2ccccc2-c2ccccc21 (stereo not drawn)	–	–	–	–	-4.5	-8.8	104	–
Cc1ccn2c(=O)nc(SCC(=O)NCc3ccccc3Cl)nc2c1	–	–	–	–	–	–	·	·
Cc1cccc(NC(=O)N2CCc3ccccc3C2)c1C	–	–	–	–	–	–	·	·
CCOc1ccc(NC(=S)N(CCc2c(C)[nH]c3ccc(C)cc23)Cc2cccnc2)cc1	–	–	–	–	–	-9.9	92	0.14
Oc1cccc(-c2nc3ccc4ccccc4c3c3c2CCC3)c1	–	–	–	–	–	-19	111	0.15
COc1ccc(/C(C)=N/N2C(=O)c3ccccc3NC2c2ccc(O)c(OC)c2)cc1 (stereo not drawn)	–	–	–	–	–	-9.26	99.3	–
O=C(Nc1ccc(Cl)cc1)Nc1ccccc1CC[N+](=O)[O-]	–	–	8	–	–	-10.6	82.0	–
Cn1ccc(C(=O)Nc2cccnc2Cl)n1	–	–	–	–	–	–	·	·
O=C(NCCSc1c[nH]c2ccccc12)c1c(F)cccc1F	–	–	–	–	–	-10	101	–
C=CCn1c(SCc2csc(C)n2)nc2sc3c(c2c1=O)CCCC3	–	–	–	–	–	-8.89	122.0	0.144
Cc1ccc(-c2nc3ncccc3o2)cc1NC(=O)c1cccs1	–	–	–	–	–	–	·	·
C=CCNC(=O)CSc1nnc(-c2ccc(S(=O)(=O)N3CCCC3)cc2)n1C	–	–	–	–	–	–	·	·
COc1ccc(-c2cc(C(=O)Nc3ccccc3N3CCOCC3)c3ccccc3n2)cc1OC	–	–	–	–	–	-8.74	95.0	0.126
